Data from ChEMBL document CHEMBL1250451, “Mechanistic insights into a Ca2+-dependent family of alpha-mannosidases in a human gut symbiont” (Nat Chem Biol, 2010).

Assays:
Format in all cases: protein assay
[1] = target: T1, Alpha-1,2-mannosidase (BT_2199) (Bacteroides thetaiotaomicron, UniProt Q8A5N9); assay: Inhibition of Bacteroides thetaiotaomicron GH92 alpha-mannosidase 2199 assessed as reduction of mannose release using 4NP-mannopyranoside substrate
T1 sequence (Q8A5N9 whole entry): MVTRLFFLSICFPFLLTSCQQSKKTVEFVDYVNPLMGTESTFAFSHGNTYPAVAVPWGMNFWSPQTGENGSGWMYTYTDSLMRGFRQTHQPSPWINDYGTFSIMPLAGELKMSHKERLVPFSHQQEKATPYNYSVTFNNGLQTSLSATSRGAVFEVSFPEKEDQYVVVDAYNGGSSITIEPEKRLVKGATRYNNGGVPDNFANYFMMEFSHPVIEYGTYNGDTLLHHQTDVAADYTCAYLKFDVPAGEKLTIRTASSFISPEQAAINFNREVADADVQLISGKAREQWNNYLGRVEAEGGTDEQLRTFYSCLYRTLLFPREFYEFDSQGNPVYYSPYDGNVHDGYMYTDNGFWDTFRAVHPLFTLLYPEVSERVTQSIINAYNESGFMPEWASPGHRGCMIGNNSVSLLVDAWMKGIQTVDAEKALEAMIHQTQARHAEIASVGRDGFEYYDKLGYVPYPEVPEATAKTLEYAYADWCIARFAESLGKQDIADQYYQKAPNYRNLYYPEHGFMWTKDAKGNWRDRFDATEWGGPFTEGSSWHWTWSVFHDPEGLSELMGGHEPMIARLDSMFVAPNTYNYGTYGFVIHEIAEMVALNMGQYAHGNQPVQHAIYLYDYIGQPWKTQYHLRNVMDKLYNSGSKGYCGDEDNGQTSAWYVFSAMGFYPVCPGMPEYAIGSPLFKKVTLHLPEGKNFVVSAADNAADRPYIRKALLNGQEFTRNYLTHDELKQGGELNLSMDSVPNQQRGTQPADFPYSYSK
In short: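 Recombinant enzymes expressed in E. coli. Bt3990 was purified by IMAC, anion exchange and size exclusion; Bt2199 by IMAC only. Ki was measured with at least five inhibitor concentrations at a substrate concentration ≪ Km for each enzyme. Ki was taken as the x-axis intercept of a plot of […] against inhibitor concentration.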

[2] = substrate: O=[N+]([O-])c1ccc(O[C@H]2O[C@H](CO)[C@@H](O)[C@H](O)[C@@H]2O)cc1; assay: Ratio of Kcat to Km for Bacteroides thetaiotaomicron GH92 alpha-mannosidase GH92 alpha-mannosidase 3527 assessed as mannose release after 16 hrs by HPLC
[3] = substrate: O=[N+]([O-])c1ccc(O[C@H]2O[C@H](CO)[C@@H](O)[C@H](O)[C@@H]2O)cc1; assay: Activity of Bacteroides thetaiotaomicron GH92 alpha-mannosidase GH92 alpha-mannosidase 3527 assessed as mannose release after 16 hrs by HPLC
[4] = substrate: O=[N+]([O-])c1ccc(O[C@H]2O[C@H](CO)[C@@H](O)[C@H](O)[C@@H]2O)cc1; assay: Ratio of Kcat to Km for Bacteroides thetaiotaomicron GH92 alpha-mannosidase GH92 alpha-mannosidase 3773 assessed as mannose release after 16 hrs by HPLC
[5] = substrate: O=[N+]([O-])c1ccc(O[C@H]2O[C@H](CO)[C@@H](O)[C@H](O)[C@@H]2O)cc1; assay: Activity of Bacteroides thetaiotaomicron GH92 alpha-mannosidase GH92 alpha-mannosidase 3773 assessed as mannose release after 16 hrs by HPLC
[6] = substrate: O=[N+]([O-])c1ccc(O[C@H]2O[C@H](CO)[C@@H](O)[C@H](O)[C@@H]2O)cc1; assay: Ratio of Kcat to Km for Bacteroides thetaiotaomicron GH92 alpha-mannosidase GH92 alpha-mannosidase 2629 assessed as mannose release after 16 hrs by HPLC
[7] = substrate: O=[N+]([O-])c1ccc(O[C@H]2O[C@H](CO)[C@@H](O)[C@H](O)[C@@H]2O)cc1; assay: Activity of Bacteroides thetaiotaomicron GH92 alpha-mannosidase GH92 alpha-mannosidase 2629 assessed as mannose release after 16 hrs by HPLC
[8] = substrate: O=[N+]([O-])c1ccc(O[C@H]2O[C@H](CO)[C@@H](O)[C@H](O)[C@@H]2O)cc1; assay: Activity of Bacteroides thetaiotaomicron GH92 alpha-mannosidase GH92 alpha-mannosidase 1769 assessed as mannose release after 16 hrs by HPLC
[9] = substrate: O=[N+]([O-])c1ccc(O[C@H]2O[C@H](CO)[C@@H](O)[C@H](O)[C@@H]2O)cc1; assay: Ratio of Kcat to Km for Bacteroides thetaiotaomicron GH92 alpha-mannosidase GH92 alpha-mannosidase 1769 assessed as mannose release after 16 hrs by HPLC
[10] = substrate: O=[N+]([O-])c1ccc(O[C@H]2O[C@H](CO)[C@@H](O)[C@H](O)[C@@H]2O)cc1; assay: Activity of Bacteroides thetaiotaomicron GH92 alpha-mannosidase GH92 alpha-mannosidase 2111 assessed as mannose release after 16 hrs by HPLC
[11] = substrate: O=[N+]([O-])c1ccc(O[C@H]2O[C@H](CO)[C@@H](O)[C@H](O)[C@@H]2O)cc1; assay: Ratio of Kcat to Km for Bacteroides thetaiotaomicron GH92 alpha-mannosidase GH92 alpha-mannosidase 2111 assessed as mannose release after 16 hrs by HPLC

## O=C1N[C@@H]2[C@@H](O)[C@@H](O)[C@H](O)[C@@H](CO)N2C1=O [KIFUNENSINE]
[1]
  Ki: 230 µM

B1: Alpha-1,2-mannosidase (BT_3527) (Bacteroides thetaiotaomicron), Q8A1Y1 (protein)
chain: MKKLALLAFTLFSAWNMDAKTITGPVDYVSPLVGTQSKHALSTGNTYPAIALPWGMNFWVPQTGKMGDGWAYTYDADKIRGFKQTHQPSPWINDYGQFSIMPITGKAVFDQDQRASWFSHKAETATPYYYKVYLADHDVVTEIAPTERAAAFRFTFPENDHSYVVVDAFDNGSFVKVIPSENKIIGYTTKNSGGVPANFKNYFVLEFDKPFTYTAAVANGNIDTNKLEANDKHAGALIGFKTRKGEQVNVRVASSFISPEQAELNLKELGKDNIDQIAAKGRKVWNDVLGRIEVEDDDIDHLRTFYSCLYRSVLFPRSFYEIDAKGDIVHYSPYNGEVLPGYMFTDTGFWDTFRCLFPFLNLMYPSMNMKMQEGLVNTYKESGFLPEWASPGHRGCMVGNNSASVVADAYLKGLKGYDIETLWEAVKHGANAVHPQVSSTGRLGYDYYNKLGYVPYNVGINENAARTLEYAYNDWCIYQLGKALNKPKKEIEIFAKRAMNYKNLYDPEHKLMRGKNEDGKFQSPFNPLKWGDAFTEGNSWHYTWSVFHDPQGLIDLMGGKDGFNQMMDSVFILPPVFDDSYYGGVIHEIREMQIMNMGNYAHGNQPIQHMLYMYNYSGQPWKAQHWIREVMDKLYTPAPDGYCGDEDNGQTSAWYVFSAMGFYPVCPGTDEYILGTPYFKQMKLHLENGKTVTISAPNNGDDKRYISSMTLNGKDHTKNYVTHEDLMNGASITFKMDSKPNEQRGTKETDFPYSFSNEFKKKK
[2]
  kcat/Km: Not Active
[3]
  Km: Not Active
  kcat: Not Active

B2: Alpha-1,2-mannosidase, putative (BT_3773) (Bacteroides thetaiotaomicron), Q8A193 (protein)
chain: MNAFKLLMAASCFLGLATSGVAKQDYSKSEGLLQYVDPYIGSGFHGHVFVGTSVPYGMVQLGPNNIHKGWDWCSGYHYSDSILIGFSHTHLSGTGCTDLGDILIMPLNEIRTPRGNQDDIRDGYASKYSHDNEIARPEYYSLILDRYNIKAELTATDRVGFHRYTYPEGKPVSILIDLREGNGSNAYDSYIRKVDDYTVEGYRYVRGWSPSRKVYFVLKSDQKIEKFTAYDDNTPKLWDQLKVESVKSVLTFGNVKEVKIKVAISSVSCDNAAMNLQAELSHWDFDKVVKMSSDRWNKQLDKMTVESDDEAAKRVFYTAHYHTMIAPTLYCDVNGEYRGMNDMIYTDPKKANYTTLSLWDTYRALNPLMTIIQPEMVDNVINSMLSIYRQQDKLPIWPLMSGETNCMPGYSSVPVIADAYLKGFTGFDAEEALTAMKATATYEGQNGVPYVMAKGYIPADKIHEATSIAMEYAVDDWGIAAMAQKMGKTADYETFSKRAHYYKNYFDSSIHFIRPKLEDGSWRTPYDPARSIHGVGDFCEGNGWQYTFFAPQDPYGLISLFGGDKPFTSKLDSFFTNNDSMGEGASSDITGLIGQYAHGNEPSHHIAYLYTYAGEQWKTAEKVRFIMSDFYTDQPDGIIGNEDCGQMSAWYLLSAMGFYQVNPSDGVFAFGSPRFKKIEVKVRGGKVFTVEAPNNSKDNIYIQKVYLNGKPYHKSYITYDDIINGSTLKFEMGKKPAKNFGKASANRPIVLNK
[4]
  kcat/Km: Not Active
[5]
  Km: Not Active
  kcat: Not Active

B3: Alpha-1,2-mannosidase (BT_2629) (Bacteroides thetaiotaomicron), Q8A4H0 (protein)
chain: MKTHFSFKHLLFLGGAVLYSLQSSAVKNPVDYVSTLIGTQSKFELSTGNTYPATALPWGMNFWTPQTGKMGDGWAYTYDADKIRGFKQTHQPSPWMNDYGQFAIMPITGGLVFDQDRRASWFSHKAEVAKPYYYKVYLADHDVTTELAPTERAVMFRFTYPETKNAYVIVDAFDKGSYVKVIPEENKIIGYSTKNSGGVPENFKNYFVIQFDKPFTFVSTVFENNILPNETEAKGNHTGAVIGFATKKGEIVHARVASSFISPEQAELNLKELGKNSFDQLVANGREIWNREMSKIEIEDDNIDNLRTFYSCLYRSMLFPRSFYEIDAKGQVMHYSPYNGEVRPGYMFTDTGFWDTFRCLFPFLNLMYPSMNQKMQEGLVNTYKESGFLPEWASPGHRDCMVGNNSASVVADAYIKGLRGYDIETLWEALKHGANAHLRGTASGRLGYESYNQLGYVANNIGIGQNVARTLEYAYNDWAIYTLGKKLGKPENEIDIYKKHALNYKNVYHPERKLMVGKDNKGVFNPNFDAVDWSGEFCEGNSWHWSFCVFHDPQGLINLMGGKKEFNAMMDSVFVISGKLGMESRGMIHEMREMQVMNMGQYAHGNQPIQHMVYLYNYSSEPWKAQYWIREIMNKLYTAGPDGYCGDEDNGQTSAWYVFSALGFYPVCPGTDEYIIGTPLFKSAKLHLENGKTITIKADNNQLDNRYIKEMKVNGKSQTRNFLTHDQLIKGANIQFQMSPVPNKQRGTTEKDVPYSLSFE
[6]
  kcat/Km: Not Active
[7]
  Km: Not Active
  kcat: Not Active

B4: Alpha-1,2-mannosidase (BT_1769) (Bacteroides thetaiotaomicron), Q8A6V7 (protein)
chain: MKLTHILASAAIISTLSACNGSLQTADRTPVDYVNPYIGNISHLLVPTFPTIQLPNSMLRVYPERADYTSELLKGLPLIVTNHRERSAFNFSPYQGEKLRPVITYNYDNEHITPYSFDVELDDNRMKAEYALSHQSAIYRITYEADKPAYLIVNSRNGSIHANENFISGRQQLNDNTNVYVYIEAQEKPISAGILENGTIETSKDNAEGANACAAWRFADGTTTVNLRYGISFISEEQAEKNLHRELKDYNIKALAEAGRQIWNETLGRIQVEGGTEDDKTVFYSSFYRTFERPICMSEGGRYFSAFDGKVHEDNGTPFYTDDWIWDTYRAAHPLRTLIDQQKEEDIIASYLRMAEQMGNMWMPTFPEVTGDTRRMNSNHAVATVADALAKGLKVDTAKAYEACRKGIEEKTLAPWSGAPAGWLDNFYRENGYIPALRVDEPENDPNVHPFEKRQPVAVTLGTSYDQWCLSRIAQALNKKEEAEYYLKCSYNYRNLYNKETAFFHPKDKEGQWIEPFDYRFPGGMGAREYYGENNGWVYRWDVPHNVADLISLMGGNEQFIANLDRTFTEPLGRSKYAFYAKLPDHTGNVGQFSMANEPSLHVPYLYNYAGQPWKTQKRIRQMLKTWFRNDLMGIPGDEDGGGMTSFVVFSSLGFYPVTPGLPAYTIGSPLFTDAKIRLSNGAVFEIEAKNASTDNKYIQSATLNGKEWNKSWFSHDDLMSGGKLVLVMGNKPNKTWASGAEDVPPSLEIK
[8]
  Km: Not Active
  kcat: Not Active
[9]
  kcat/Km: Not Active

B5: Alpha-1,2-mannosidase (BT_2111) (Bacteroides thetaiotaomicron), Q8A5X5 (protein)
chain: MKRIPLSLFTFLFLLSGLCAAPTKTVWQIGEKNHSASELALSPDKYKEFLANDFGWEDRFYIIGLSSPQKDFPYVLPGPADHWGGTSYTAGIRTHVLNILFGMKEVPETDSWKLIIDLLDTHHELPALFKITINGKSWKYALPKGSGKSIDGDYSQIKPHTIEIPLNSGVIRKGSNSIALTSLEGSWILFDDIRLMGPDNAELNEVNKSVYLRDVKAADFQTTSPVAQPLLVDIEHLSGHPLLEVKVDGKKILEQRLEKGRYILEAPMPVVKSPKTSHYIISADGAILDKGMIRRAPHNTITLADYIDTRMGTAHSRWMIAPGTWMPFSMVKLSPDNQDSGWQSGYDPSFESIGTFSHIHEWTMAGLGIMPANGPLKTEIGSQSSLVKDANSYRSAIDKTSEETKVGYYKVDLTDYQIKAELTATSRCGFQRYTYPQDKDARVMIDLKIPSEYDYQIVEGSVKQTGARRIEGFSKQLSKNVWSADADQNYTIYFVIEFNKDIKKFGGWHDHTLWETDTMTAHYPQRFGCYAEFDTTDHPEVMVRSGISYVDMAGASNNLSNEITEPFGWNFEAVHKHQSDSWNNILNRVRIYSNDYREKVRFYTNLYRAFCRNTFSDADRRWVDAAGNIQKLDDPDAVALGCDAFWNTFWNLNQVWNLIAPEWSSRWVKSQLAMYDANGWLAKGPSGMKYIPVMVGEHEIPLLVSTYQMGIRNYDAEKMFRAIVKMQTTPAQRVANGFAGNRDLETYLQHQYVPADKGRFSNTLEYSYDDWTVSQLAKALGKEEYYRTFSNRGNWWKNAINPATGYAQMRYSNGEWEKNFDPFKSGANHHYVEGNAWQLTFFVPQNVPALTEIIGKELFIDRLSWGFKASEPWRYNAPGDQYWDFPVVQGNQQSMHFAFLFNWAGQPWQTQRWSRSIIDRYYGFDTSNAYLGDEDQGQMSAWFVMAALGLFQTDGGCNAEPVYELGSPLFEKIKIDLGKHFGRGKQFIIKASNTSRENKYIQSAKLNGKKLNSFKFPAKELLKGGTLELEMGDRPNKNWGIK
[10]
  Km: Not Active
  kcat: Not Active
[11]
  kcat/Km: Not Active
